Screening data deposited in PubChem by The Scripps Research Institute Molecular Screening Center.
Most compounds without a hit are left out; they make up all but 2.4% or so of the library.
NPY2 pot ag: potentiates or activates human NPY-Y2 receptor | 220,000 tested, 0.45% active | cells expressing NPY-Y2, potentiator/agonist read-out | P49146 | activation, % at 3.6 µM; in the data active means activation above about 27%;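 further: cells stimulated with NPY near EC25 plus isoproterenol at EC100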
S1P4 agonist: agonists of human S1P4 receptor; O95977; S1P4-expressing cell line, agonist reporter assay; activation, % at 4.98 µM; 220,000 tested, 0.35% active; AID 1509; in the data active means activation above about 11%
S1P4 antagonist: blocks the human S1P4 receptor. O95977. S1P4-expressing cells, antagonist mode, reporter read-out. inhibition, % at 4.98 µM. 220,000 tested, 0.26% active; in the data active means inhibition above about 29%
NPY-Y1 PAM-ag: human NPY-Y1 potentiation or agonism, primary screen. P25929. NPY-Y1 expressing cells, potentiator/agonist activation. activation, % at 3.6 µM. 220,000 tested, 0.37% active. AID 1304; in the data active means activation above about 33%, passing the limit was not always enough;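 further: cells stimulated with NPY at EC10 then isoproterenol at EC100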
Target sequence (P25929 whole entry, looked up): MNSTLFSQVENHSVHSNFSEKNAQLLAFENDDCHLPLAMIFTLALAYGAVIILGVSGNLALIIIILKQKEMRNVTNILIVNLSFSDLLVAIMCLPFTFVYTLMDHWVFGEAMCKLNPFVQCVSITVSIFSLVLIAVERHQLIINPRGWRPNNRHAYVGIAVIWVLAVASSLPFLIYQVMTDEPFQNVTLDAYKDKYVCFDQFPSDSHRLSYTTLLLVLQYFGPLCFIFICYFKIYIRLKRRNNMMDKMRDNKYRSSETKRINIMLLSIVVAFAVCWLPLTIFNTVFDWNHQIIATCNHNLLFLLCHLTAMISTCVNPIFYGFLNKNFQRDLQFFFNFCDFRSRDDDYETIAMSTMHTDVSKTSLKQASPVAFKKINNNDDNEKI
NPY-Y2 antag: blocks the human neuropeptide Y Y2 receptor. NPY-Y2 expressing cells, antagonist mode. inhibition, % at 2.7 µM. 140,000 tested, 0.99% active. AID 793; in the data active means inhibition above about 17%
NPY-Y1 antag: blocks the human neuropeptide Y Y1 receptor; 200,000 tested, 1% active; inhibition, % at 3.6 µM; HEK293-CNG Y1 cells, membrane potential fluorescence; NPY at EC95, then isoproterenol; P25929;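 active means inhibition above the campaign mean inhibition of all tested compounds plus 3 SD, cut at about 20% in these data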
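Benchmarks – high control isoproterenol alone, low control NPY with isoproterenol · Material – HEK293 Y1/CNG channel cell line · Times – dye 3 h, compound 60 min room temperature, stimulation 45 min · Probe or stimulus – NPY (25 nM), isoproterenol (1 µM), Ro 20-1724 (25 µM) · Evaluation – % inhibition of NPY effect · Signal – fluorescence, membrane potential probe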
NPY-Y1 antag ct: human NPY-Y1 antagonism in NPY-Y2 counter-screen | shares compounds with NPY-Y2 antag | cell-based NPY-Y1 antagonism counterscreen | inhibition, % at 3.6 µM | 710 tested, 19% active | AID 1256; in the data active means inhibition above about 20%;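 further: cells challenged with NPY then isoproterenol with cAMP sensed through a CNG channel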
NPY2 antag conf: human NPY-Y2 antagonism, confirmation; shares compounds with NPY-Y2 antag; HEK293 NPY-Y2 CNG channel, membrane potential fluorescence; inhibition, % at 2.8 µM; 710 tested, 32% active; AID 1257;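 active means mean inhibition of triplicate wells above the hit cutoff set in the primary screen, cut at about 17% in these data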
Each line names hits and unclear results; the compound was inactive in the other large screens (follow-up assays come after a bar, where shown).

Nc1nonc1-c1nc2ccccc2n1Cc1ccc(F)cc1Cl	NPY-Y2 antag 25 | NPY-Y1 antag ct 45 | NPY2 antag conf 51
O=C(Nc1cc(S(=O)(=O)N2CCOCC2)ccc1N1CCCC1)c1cccnc1Cl	none (no result: NPY-Y2 antag, NPY-Y1 antag)
COc1ccc(N2CCN(c3nc4c(c(=O)n(C)c(=O)n4C)n3Cc3ccccc3)CC2)cc1	none
CCOc1ccc(Cc2c(Cl)nc(SC)nc2N(C)C)cc1	NPY-Y2 antag 50 | NPY-Y1 antag ct 63 | NPY2 antag conf 50
COc1ccc(/C=C/C(O)=C2/C(=O)N(C)C3(C)CC2c2ccccc2O3)cc1 (configuration not stated)	NPY-Y2 antag 21 | NPY-Y1 antag ct inactive | NPY2 antag conf inactive
O=C(NC(Nc1nc2ccc([N+](=O)[O-])cc2s1)(C(F)(F)F)C(F)(F)F)c1cccnc1	NPY2 pot ag 33, NPY-Y1 PAM-ag 48, NPY-Y2 antag 18 | NPY-Y1 antag ct inactive | NPY2 antag conf inactive
Cc1ccc(NC(=O)Cn2cc(S(=O)(=O)c3ccc(C)cc3)c(=O)c3cc(F)ccc32)cc1	none
CCOC(=O)Cn1c(S(=O)(=O)Cc2ccccc2Cl)nc(-c2ccccc2)c1-c1ccccc1	NPY-Y2 antag 24 | NPY-Y1 antag ct inactive | NPY2 antag conf inactive
CCC(c1nnnn1CCc1ccccc1)N(Cc1ccco1)Cc1cc2cc(C)cc(C)c2[nH]c1=O (configuration not stated)	NPY-Y2 antag 17 | NPY-Y1 antag ct inactive | NPY2 antag conf inactive
O=[N+]([O-])c1ccc(NCCNS(=O)(=O)c2ccccc2)c(C(F)(F)F)c1	none
COC(=O)CSc1nnc(-c2cccs2)n1-c1ccc(Cl)cc1	none
CC(C)COC(=O)c1cccc2c1-c1ccccc1/C2=N\O	NPY-Y2 antag 22 | NPY-Y1 antag ct inactive | NPY2 antag conf 39
CC12CCC(C(=O)N(Cc3ccccc3)Cc3ccccc3)(OC1=O)C2(C)C (configuration not stated)	NPY-Y2 antag 18 | NPY-Y1 antag ct inactive | NPY2 antag conf inactive
O=C(CN1CCN(S(=O)(=O)c2ccccc2)CC1)NC(=O)NCc1ccccc1	none
N#Cc1ccc(OCC(O)CS(=O)(=O)c2ccccc2)cc1 (configuration not stated)	none (no result: NPY-Y2 antag)
CCCCNC(=O)c1onc(CSc2cc(C)ccc2C)c1C(=O)O	NPY-Y2 antag 21 | NPY-Y1 antag ct 31 | NPY2 antag conf 25
CC(C)CCOC(=O)C[N+](C)(C)CCOC1CC2CCC1(C)C2(C)C (configuration not stated)	none (no result: NPY-Y2 antag)
Cc1cc(C(=O)NCCC2=CCCCC2)c(C)o1	none
O=C(COC(=O)/C=C/c1ccc(F)cc1)Nc1ccccc1-c1ccccc1	NPY-Y2 antag 18 | NPY-Y1 antag ct inactive | NPY2 antag conf inactive
C#CCn1c(S(=O)(=O)Cc2ccc(C)cc2)nc(-c2ccccc2)c1-c1ccccc1	NPY-Y2 antag 21 | NPY-Y1 antag ct inactive | NPY2 antag conf inactive
O=C(Nc1cccn(Cc2c(Cl)cccc2Cl)c1=O)c1ccccc1Cl	NPY-Y2 antag 23 | NPY-Y1 antag ct inactive | NPY2 antag conf inactive
CCN(CC)S(=O)(=O)c1cccc(-c2n[nH]c(=S)n2/N=C/c2ccc(OC)cc2)c1	none
CCOc1ccc(NC(C)=O)cc1[N+](=O)[O-]	none (no result: NPY-Y2 antag)
COc1ccc(CCNC(=O)c2ccco2)cc1OC	none (no result: NPY-Y2 antag)
CCOc1ccc(OCCSc2nnnn2C2CCCCC2)cc1	NPY-Y2 antag 17 | NPY-Y1 antag ct inactive | NPY2 antag conf inactive
Cc1cccc(-c2nnc(SCc3ccc(C#N)cc3)n2Cc2ccco2)c1	NPY-Y2 antag 20 | NPY-Y1 antag ct inactive | NPY2 antag conf inactive
Cc1cc(C(=O)OCC(=O)c2cccs2)c2ccccc2n1	none (no result: NPY-Y2 antag)
CCc1cccc(CC)c1NC(=O)COC(=O)c1ccccc1-c1nc2ccccc2s1	NPY-Y2 antag 20 | NPY-Y1 antag ct inactive | NPY2 antag conf 21
CCCn1nc(NC(=O)c2ccccn2)c2cc3cc(C)ccc3nc21	none
